The test system of data set [1] is Mus musculus. Kind of data set: Anticonvulsant activity in ip dosed mouse assessed as reduction in PTZ-induced clonic seizures administered 45 mins before PTZ stimulation. It is filed as functional. The method, boiled down:
(§1)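 Outbred mice (18–22 g), 8 per dose. Compounds given i.p. at 10–100 mg kg–1 as a carboxymethylcellulose/Tween-80 suspension, 45 min before s.c. pentylenetetrazole 90 mg kg–1; controls received emulsifier. Endpoint was prevention of clonic seizures. ED50 was derived by Litchfield–Wilcoxon probit analysis.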

Data set [2] concerns Mus musculus. Put plainly: Anticonvulsant activity in mouse assessed as proportion of animals displaying reduction in PTZ-induced clonic seizures at 50 mg/kg, ip administered 45 mins before PTZ stimulation relative to control. The arrangement: scale not given: the % may be the effect or the level left. It is filed as functional. Put shortly:
as §1

For data set [3], the system named is Mus musculus. Put plainly: Anticonvulsant activity in mouse assessed as reduction in PTZ-induced clonic seizures at 25 mg/kg, ip administered 45 mins before PTZ stimulation. It is filed as functional, organism-based. Put shortly: as §1
Data set [4] can be described thus: Neurotoxicity in ip dosed mouse assessed as myorelaxation measured for 2 mins by rotarod test. The class given is toxicity, organism-based. As to conditions: in vivo. The method, boiled down: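 Mice were placed on a corrugated rubber-coated metal rod rotating at 5 rpm, and the number staying on for 2 min was counted. TD50 was derived by Litchfield–Wilcoxon probit analysis.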
(In general: Falling from the rotarod earlier than controls is read as motor impairment.)

Data set [5] in a line: Neurotoxicity in ip dosed mouse assessed as maximum tolerated dose by rotarod test. It is filed as toxicity, organism-based. As to conditions: in vivo. Put shortly: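 Mice given compounds i.p. at […] to 1800 mg/kg to establish the maximal tolerated dose.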
A short description of data set [6]: Protection index, ratio of TD50 for neurotoxicity in ip dosed mouse to ED50 for anticonvulsant activity in ip dosed mouse. The class given is toxicity, organism-based. As to conditions: in vivo, read-out: Ratio TD50/ED50.
In data set [7] the test system is Mus musculus. Kind of data set: Anticonvulsant activity in mouse assessed as MES-induced […] seizures at 10 to 100 mg/kg, ip administered 45 mins before electrical stimulation. The class given is functional, organism-based.
Data set [8] concerns Mus musculus. Kind of data set: Anticonvulsant activity in mouse assessed as MES-induced tonic seizures at 10 to 100 mg/kg, ip administered 45 mins before electrical stimulation. It is filed as functional, organism-based. The method, boiled down: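 Mice, 8 per dose. Compounds given i.p. at 10, 25, 50, 75 or 100 mg kg–1 in carboxymethylcellulose/Tween-80 suspension, 45 min before maximal electroshock (50 mA, 0.2 s, 50 imp s–1); controls received emulsifier. Endpoint was prevention of the tonic-extensor phase.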

The nature of data set [9]: Neurotoxicity in mouse assessed as motor coordination at 50 to 100 mg/kg, ip by rotarod test. As to conditions: in vivo. It is filed as toxicity, organism-based. Put shortly: (§2)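 Mice dosed i.p. at 50–100 mg kg–1; reference drugs given at effective anticonvulsant doses. Mice were placed on a corrugated rubber-coated metal rod rotating at 5 rpm, and the number staying on for 2 min was counted. TD50 was derived by Litchfield–Wilcoxon probit analysis.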

Data set [10] has as its system Rattus norvegicus. Put plainly: Antianxiety activity in Wistar rat assessed as horizontal movement of animals at 50 mg/kg, ip measured for 5 mins by open field test. The class given is functional, organism-based. Put shortly:
(§3)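 Male Wistar rats (120–140 g), n = 8 per compound, control and reference. Single i.p. dose of 50 mg kg–1 as a suspension in methylcarboxycellulose with Tween-80; controls received emulsifier. Daytime, natural light. Over 5 min, horizontal movements, rearings (vertical movements) and cell sniffings were counted.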

Data set [11] concerns Rattus norvegicus. Kind of data set: Antianxiety activity in Wistar rat assessed as vertical movement of animals at 50 mg/kg, ip measured for 5 mins by open field test. It is filed as functional, organism-based. The method, boiled down: as §3
Data set [12] relates to Mus musculus. Kind of data set: Antianxiety activity in mouse assessed as time spent in closed arms at 50 mg/kg, ip measured for 5 mins by elevated plus maze test (reference value: 278.2 secs). The class given is functional.
Data set [13] has as its system Rattus norvegicus. Put plainly: Antianxiety activity in Wistar rat assessed as increase in number of sniffing cell examinations at 50 mg/kg, ip measured for 5 mins by open field test. The class given is functional, organism-based. Put shortly:
as §3

Data set [14] relates to Mus musculus. Kind of data set: Sedative activity in mouse assessed as time spent in center at 50 mg/kg, ip measured for 5 mins by elevated plus maze test (reference value: 21.8 secs). It is filed as functional.
Data set [15] deals with Mus musculus. Kind of data set: Antianxiety activity in mouse assessed as increase in time spent in open arms at 50 mg/kg, ip measured for 5 mins by elevated plus maze test. The class given is functional.
Data set [16] deals with Mus musculus. Put plainly: Antidepressant activity in mouse assessed as latent period of first immobilization at 5 mg/kg, ip measured for 6 mins by forced swimming test (reference value: 92 secs). The class given is functional. Put shortly: (§4)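 Each mouse swam in a glass container (22 cm high, 14 cm diameter) one-third filled with water, under natural light. Over 6 min, latency to first immobilization, total immobilization time and total active swimming time were recorded.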

Data set [17] relates to Mus musculus. Put plainly: Antidepressant activity in mouse assessed as total time of immobilization at 5 mg/kg, ip measured for 6 mins by forced swimming test (reference value: 81 secs). It is filed as functional. Put shortly: as §4
Data set [18] has as its system Mus musculus. Put plainly: Antidepressant activity in mouse assessed as total time of active swimming at 5 mg/kg, ip measured for 6 mins by forced swimming test (reference value: 282 secs). The class given is functional. Put shortly: as §4
The nature of data set [19]: Neurotoxicity in mouse assessed as myorelaxation at 50 to 100 mg/kg, ip measured for 2 mins by rotarod test. The class given is toxicity, organism-based. As to conditions: in vivo. Put shortly:
as §2

Data set [20] deals with Rattus norvegicus. Put plainly: Antianxiety activity in Wistar rat assessed as increase in number of sniffing cell examinations at 2 mg/kg, ip measured for 5 mins by open field test. It is filed as functional, organism-based. The method, boiled down:
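Male Wistar rats (120–140 g), 8 per group, dosed i.p. as suspension in carboxymethylcellulose with Tween-80; controls given emulsifier. Horizontal movements, rearings and sniffing of cells counted over 5 min in daylight with natural light.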

The test system of data set [21] is Mus musculus. Put plainly: Antianxiety activity in mouse assessed as time spent in closed arms at 2 mg/kg, ip measured for 5 mins by elevated plus maze test (reference value: 278.2 secs). It is filed as functional. The method, boiled down:
(§5)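 Mice placed at the junction of a raised cruciform maze (two open, two closed opposed arms) facing an open arm. Entries into and time spent in each arm and the centre recorded for 5 min by video tracking and an observer. Compound given i.p. beforehand; controls given emulsifier; P ≤ 0.05.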

Data set [22] deals with Mus musculus. Put plainly: Sedative activity in mouse assessed as time spent in center at 2 mg/kg, ip measured for 5 mins by elevated plus maze test (reference value: 21.8 secs). It is filed as functional. The method, boiled down: as §5
In data set [23] the test system is Mus musculus. Put plainly: Antianxiety activity in mouse assessed as increase in time spent in open arms at 2 mg/kg, ip measured for 5 mins by elevated plus maze test. It is filed as functional. Put shortly: as §5
The subject of data set [24] is Mus musculus. Put plainly: Antidepressant activity in mouse assessed as latent period of first immobilization at 2 mg/kg, ip measured for 6 mins by forced swimming test (reference value: 92 secs). The class given is functional. The method, boiled down:
(§6)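 Mice swum in a glass cylinder (height 22 cm, diameter 14 cm) one-third filled with water, under natural light. Latency to first immobility, total immobility and total active swimming recorded over 6 min after i.p. dosing; controls given emulsifier.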

Data set [25] relates to Mus musculus. Kind of data set: Antidepressant activity in mouse assessed as total time of immobilization at 2 mg/kg, ip measured for 6 mins by forced swimming test (reference value: 81 secs). The class given is functional. The method, boiled down:
as §6

Data set [26] deals with Mus musculus. Put plainly: Antidepressant activity in mouse assessed as total time of active swimming at 2 mg/kg, ip measured for 6 mins by forced swimming test (reference value: 282 secs). It is filed as functional. Put shortly:
as §6

The subject of data set [27] is Mus musculus. Put plainly: Antianxiety activity in mouse assessed as decrease in number of entries into closed arms at 50 mg/kg, ip measured for 5 mins by elevated plus maze test. The class given is functional, organism-based.
For data set [28], the system named is Mus musculus. Kind of data set: Antidepressant activity in mouse assessed as latent period of first immobilization at 50 mg/kg, ip measured for 6 mins by forced swimming test (reference value: 92 secs). The class given is functional. Put shortly: as §4
Data set [29] has as its system Mus musculus. Kind of data set: Antidepressant activity in mouse assessed as total time of immobilization at 50 mg/kg, ip measured for 6 mins by forced swimming test (reference value: 81 secs). The class given is functional. Put shortly: as §4
For data set [30], the system named is Mus musculus. Kind of data set: Antidepressant activity in mouse assessed as total time of active swimming at 50 mg/kg, ip measured for 6 mins by forced swimming test (reference value: 282 secs). It is filed as functional. The method, boiled down:
as §4

The test system of data set [31] is Mus musculus. Put plainly: Anticonvulsant activity in mouse assessed as proportion of animals displaying reduction in PTZ-induced clonic seizures at 200 mg/kg, ip administered 45 mins before PTZ stimulation relative to control. The class given is functional. The arrangement: scale not given: the % may be the effect or the level left.
A short description of data set [32]: Neurotoxicity in mouse assessed as myorelaxation at 100 to 200 mg/kg, ip measured for 2 mins by rotarod test. The class given is toxicity, organism-based. As to conditions: in vivo. Put shortly:
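Mice placed on a rubber-coated metal rod rotating at 5 rpm, dosed i.p. Count of animals able to stay on the rod for 2 min. TD50 derived by Litchfield–Wilcoxon probit analysis. Reference drugs given at effective anticonvulsant doses.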

SMILES strings stand for the structures. The source made the active and inactive calls. The rule behind the calls is not given here.

One may read the ED50 as the midpoint of the dose-response relation. One may read the TD50 as the 50% point of the dose-response relation for the toxic effect studied. One may read the MTD as the largest dose that counted as tolerated. Take `Cc1ccc(Nc2c(C#N)c3c(c4nnc(SCC(=O)N(c5ccccc5)c5ccccc5)n24)COC(C)(C)C3)cc1`: the ED50 in data set [1] turned out to be 45 mg/kg. Also, the Activity in data set [2] is recorded as 60%; in [9], “Non-Toxic”; in [19], “Non-Toxic”. For the same molecule, in data set [3], the “anticonvulsant activity (active/inactive)” value was “Active”. For the same molecule, the TD50 at 2 min in [4] is 610 mg/kg. For the same molecule, the MTD in data set [5] is 1750 mg/kg. Besides, in [6], the selectivity ratio was 13.5. Further, the outcome in data set [7], in data set [8], in data set [10] and in data set [11] was inactive. Besides, the Time turned out to be 242 s in data set [12]; 58 s in [14]; 6.2 s in data set [15]; 129 s in data set [16]; 106 s in [17]; 254 s in [18]. Besides, the outcome in data set [13] was Active.

For `CN1C(=O)CN=C(c2ccccc2)c2cc(Cl)ccc21` [DIAZEPAM], in [1], the ED50 came out at 0.5 mg/kg. For the same molecule, in data set [5], the MTD was 200 mg/kg. For the same molecule, the result in data set [7] and in data set [8] was inactive. The outcome in data set [20] was Active. In addition, the Time in data set [21] is listed as 257.5 s; in [22], 42.5 s; in [23] it was 57 s; in data set [24], 174 s; in data set [25] it was 24 s; in data set [26], 336 s.

For the molecule `CC1(C)Cc2c(C#N)c(Nc3ccccc3)n3c(SCC(=O)c4cccc([N+](=O)[O-])c4)nnc3c2CO1`, the ED50 in [1] is 36 mg/kg. In addition, the Activity in [2] is listed as 60%; in [9], “Non-Toxic”; in [19], “Non-Toxic”. Besides, in data set [3], the “anticonvulsant activity (active/inactive)” value is “Active”. For the same molecule, in data set [4], the TD50 at 2 min was 490 mg/kg. In data set [5], the MTD was determined as 1000 mg/kg. The selectivity ratio in data set [6] was 13.6. The result in [7], in data set [8], in data set [10] and in [11] was inactive. The Time in data set [12] came to 241 s; in data set [14], 51 s; in data set [15], 8 s; in data set [28] it was 147 s; in data set [29] it was 84 s; in [30], 276 s. For the same molecule, the outcome in data set [13] was Active. The inhibition result in data set [27] is “Active”.

Regarding `CCC1(C)CC(=O)NC1=O` (stereo not given) [ETHOSUXIMIDE], the Activity in [31] is recorded as 60%; in data set [32] it was “Non-Toxic”. The MTD in data set [5] was 1000 mg/kg. Also, the result in [7] and in data set [8] was inactive.

As for `CC1(C)Cc2c(C#N)c(Nc3ccccc3)n3c(SCCCc4ccccc4)nnc3c2CO1`, the ED50 in [1] was 23 mg/kg. Also, the Activity is 60% in [2], “Non-Toxic” in [9] and “Non-Toxic” in data set [19]. Besides, the “anticonvulsant activity (active/inactive)” value in data set [3] was “Active”. The TD50 at 2 min in data set [4] came out at 560 mg/kg. The MTD in [5] came to 1250 mg/kg. Further, the selectivity ratio in [6] came out at 24. Besides, the result in data set [7], in [8], in data set [10] and in data set [11] was inactive. Further, the Time was determined as 223 s in data set [12]; 67 s in data set [14]; 10 s in [15]; 139 s in data set [28]; 115 s in data set [29]; 245 s in data set [30]. For the same molecule, in [13], the result was Active. In [27], the inhibition result was “Active”.
